# Screening results deposited in PubChem BioAssay by several laboratories.
# AHR activator = AHR activators, primary screen, cell-based, luminescence, luciferase reporter, human; hit rate 2.5% among 320,000; AHR-responsive luciferase reporter cells; activation, % at 5 µM; in the data active = activation above about 47%;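 also: 0% = vehicle wells and 100% = reference agonist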
# UCH37 DUB inh = inhibitors of human UCH37 deubiquitinase, primary screen, biochemical, Ub-AMC cleavage, fluorescence; AID 588478, 2011; purified proteasome/UCH37; inhibition, % (no concentration beside the values); hit rate 0.33% among 330,000; Ubiquitin carboxyl-terminal hydrolase isozyme L5 (Homo sapiens), Q9Y5K5;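 active = mean inhibition over replicate wells above about 20%, limit read from the data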;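 also: 0% = compound-free wells with enzyme and 100% = wells lacking proteasome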
# Target sequence (Q9Y5K5 whole entry, looked up): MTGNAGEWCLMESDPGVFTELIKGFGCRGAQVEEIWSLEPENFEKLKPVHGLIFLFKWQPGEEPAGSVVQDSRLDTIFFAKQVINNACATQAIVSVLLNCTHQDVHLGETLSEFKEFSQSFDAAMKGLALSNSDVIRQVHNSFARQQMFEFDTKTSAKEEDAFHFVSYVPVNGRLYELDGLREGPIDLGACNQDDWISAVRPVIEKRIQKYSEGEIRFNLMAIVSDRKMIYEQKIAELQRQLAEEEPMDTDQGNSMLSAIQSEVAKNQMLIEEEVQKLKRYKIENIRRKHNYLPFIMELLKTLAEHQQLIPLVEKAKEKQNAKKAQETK
#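 Material: Human UCH37 enzyme supplied as purified proteasome complex | Schedule: 30 min preincubation with enzyme, 25 min cleavage at room temperature | Detection: AMC fluorescence 355/460 nm | Measure: % inhibition of Ub-AMC cleavage fluorescence | Controls: Wells without proteasome as full block, compound-free enzyme plus substrate as uninhibited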
# A3A deaminase = APOBEC3A ssDNA deaminase inhibitors, primary screen, selectivity assay for APOBEC3G inhibitor project, biochemical, FAM/TAMRA oligo cleavage fluorescence; hit rate 0.41% among 330,000; DNA dC->dU-editing enzyme APOBEC-3A (Homo sapiens), P31941; inhibition, % at 20 µM; recombinant A3A, FAM/TAMRA ssDNA deamination fluorescence;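 active = at least 40% inhibition at 20 µM here, with at most 30% in a related deaminase screen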;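 also: plate controls were A3A with DMSO for no effect and wells lacking A3A enzyme for full effect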
# Target sequence (P31941 whole entry, looked up): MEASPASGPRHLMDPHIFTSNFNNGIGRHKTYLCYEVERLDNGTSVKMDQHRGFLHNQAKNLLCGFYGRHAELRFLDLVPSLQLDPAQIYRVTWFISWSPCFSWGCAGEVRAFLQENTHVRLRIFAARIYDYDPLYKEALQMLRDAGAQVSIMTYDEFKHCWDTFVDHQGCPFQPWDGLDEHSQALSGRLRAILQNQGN
# A3G deaminase = APOBEC3G DNA deaminase inhibitors, primary screen, biochemical, fluorescence, single-stranded DNA substrate, uHTS | inhibition, % at 20 µM | recombinant A3G, ssDNA deamination FAM/TAMRA fluorescence | AID 493012, 2011 | DNA dC->dU-editing enzyme APOBEC-3G (Homo sapiens), Q9HC16 | hit rate 0.28% among 330,000;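 active = inhibition of at least 40% at 20 µM, with no more than 30% in the related APOBEC3A deaminase screen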;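 also: plate controls were DMSO wells with A3G for no effect and wells lacking A3G enzyme for full effect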
# PolyA inh = polyadenylation inhibitors in yeast reporter cells, primary screen, luminescence, S. cerevisiae; S. cerevisiae SKY197-pL101 polyadenylation reporter, beta-gal luminescence; efflux-impaired pdr1/pdr3 knockout yeast; score 100 = 6 SD above DMSO; activity score, % at 12 µM; hit rate 0.02% among 300,000;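 active = lowest replicate activity score at least 50, where 100 means six control SD above control mean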;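 also: yeast exposed to compound for 9 h at 30 °C; higher score means more reporter readthrough which indicates perturbed polyadenylation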
# Arr AP2 block = inhibitors of beta-arrestin/AP2 binding, primary screen, biochemical, GPCR trafficking, flow cytometry; inhibition, % at 10 µM; FITC-arrestin peptide / GST-AP2 beads; AP2 beta2 appendage carries R879A mutation; AID 504490, 2011; beta-arrestin 1 C-terminal peptide binding to AP2 beta2-adaptin appendage (human); hit rate 0.31% among 340,000;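 active = inhibition above a set limit, near 3 SD of compounds lacking own fluorescence, cut at about 54% in these data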;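 also: plate controls were DMSO wells for no effect and 5 µM unlabelled arrestin peptide for full effect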
#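 System: GST-AP2 R879A glutathione beads | Also added: FITC-arrestin peptide, 50 nM | Times: 12 min plus 1 h, RT | Signal: Bead flow cytometry, FITC channel | Buffer or medium: PBS with 0.05% Tween 20 and 0.1% BSA | Read-out basis: Percent drop in bead-associated FITC signal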
# UCH37 reconfirm = retest of human UCH37 deubiquitinase inhibitors, confirmation, biochemical, Ub-AMC cleavage rate, fluorescence. Proteasome-bound UCH37. inhibition, % at 20 µM. hit rate 27% among 480. shares compounds with UCH37 DUB inh. AID 624100, 2012;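 active = average inhibition over replicates above about 50%, so the earlier screening hit is confirmed, limit read from the data; inactive = the rest, counted as false positives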;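 also: based on cleavage rate fitted by regression over a 30 min kinetic read; 0% = proteasome plus Ub-AMC and 100% = Ub-AMC without proteasome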
# * = called active by the depositor; i = inactive; . = not tested or not shown. An excerpt weighted towards active compounds, which were near 3.4% of everything screened.
SMILES,AHR activator,UCH37 DUB inh,A3A deaminase,A3G deaminase,PolyA inh,Arr AP2 block,UCH37 reconfirm
O=S(=O)(O)c1cccc2c(N=Nc3ccc(O)c4ncccc34)cccc12,6.2,35.9*,.,.,8.1,3.1,39.0
COc1ccc(-c2cn3ccccc3n2)cc1[N+](=O)[O-],1.7,46.4*,-0.4,-10.2,-21.0,3.0,9.6
CC(=NNS(=O)(=O)c1ccccc1)c1ccc(NC(=O)C2CC2)cc1,.,5.1,.,.,.,.,.
O=C(CSc1nc2ccccc2s1)NCCOc1ccccc1,35.7,-1.4,-2.4,-6.5,-9.4,-2.9,.
O=c1[nH]c(Nc2ccccc2)cc2cc(Br)ccc12,32.2,43.7*,-6.8,-8.0,-6.0,0.5,19.2
Cc1nc(Cl)sc1C(=O)Nc1ccccc1,2.5,1.7,-2.0,-0.5,-2.7,-1.3,.
O=C(Cn1cnc2ccccc2c1=O)NN=Cc1ccc(Br)cc1,.,2.6,.,.,.,.,.
O=C(O)c1ccc(-c2nc(-c3ccccc3)c(-c3cccs3)[nH]2)cc1,7.0,i,1.4,-3.5,5.3,5.2,.
N#C/C(=C/c1ccc(N2CCCCC2)o1)C(=O)Nc1ccc2ccccc2c1,.,3.2,.,.,-6.9,-70.3,.
CN1C(=O)/C(=C/C=C2/CCCN2C)N(C)C1=S,-2.6,34.3*,-1.7,-5.5,-5.7,6.5,29.4
Cc1ccc(NC(=O)COC(=O)c2ccc([N+](=O)[O-])s2)c(C)c1,-3.0,31.4*,-2.6,-5.3,-4.1,5.0,20.0
COc1ccc(NC(=O)/C(C#N)=C\c2ccc(N3CCOCC3)o2)cc1,-15.9,27.2*,-9.6,-19.9,-21.4,-11.3,14.2
N#C/C(=C\c1ccc(N2CCOCC2)o1)C(=O)Nc1ccc(O)cc1,-13.4,28.6*,-3.9,-13.0,-40.0,16.4,25.4
CN1CCS/C1=C/C=C1\SC(=S)N(CC(=O)O)C1=O,-1.8,37.6*,6.9,6.3,-30.2,2.1,30.1
CCOC(=O)/C(=C\C=C1/Sc2cc(OCC)c(OCC)cc2N1CC)C(C)=O,1.3,29.5*,.,.,2.1,-10.7,17.7
O=C(COC(=O)c1ccc([N+](=O)[O-])s1)NNC(=O)c1ccccc1,0.8,79.8*,1.3,-0.6,.,4.8,19.3
O=C1NCCCC1C(=O)NN=Cc1cc([N+](=O)[O-])ccc1O (stereo unspecified),.,15.6,.,.,.,.,.
Cc1nc(NC(=O)c2ccccc2)sc1-c1csc(Nc2ccc(Cl)cc2Cl)n1,42.6,.,-5.3,-9.7,-6.7,.,.
COC(=O)c1ccc(-c2ccc(C(c3c(C)[nH][nH]c3=O)c3c(C)[nH][nH]c3=O)o2)cc1,-0.3,44.9*,20.2,12.8,-11.4,15.7,67.2*
NC(=O)C1CCN(C2=C(NS(=O)(=O)c3ccc(Cl)cc3)C(=O)c3ccccc3C2=O)CC1,2.8,33.4*,-2.7,-3.4,-13.0,4.1,30.0
Cc1cc(NC(=O)c2c(Cl)cnn2C)no1,16.2,2.2,-4.1,0.1,-0.3,9.2,.
O=C(NC1(O)C(=O)c2ccccc2C1=O)c1ccccc1,4.5,83.6*,3.9,1.9,-3.9,1.7,73.6*
CCCCCC(=O)NN=C(C)c1ccc(NC(=O)c2ccco2)cc1,.,-1.7,.,.,.,.,.
COC(=O)C1=C(C)N(Cc2ccccc2)C(=NCc2ccccc2)N[C@H]1c1ccccc1,-2.0,1.5,32.4,3.7,.,-4.4,.
CC1CCN(Cc2c(C(=O)NN=Cc3ccc(C(C)C)cc3)nnn2-c2nonc2N)CC1,.,0.7,.,.,.,.,.
SMILES,AHR activator,UCH37 DUB inh,A3A deaminase,A3G deaminase,PolyA inh,Arr AP2 block,UCH37 reconfirm
Cc1ccc2nc(NC(=S)NC(=O)c3ccco3)sc2c1,8.8,10.5,.,.,-8.0,0.0,.
CCc1ccc(C=NNC(=O)c2cc(-c3ccccc3OC)nc3ccccc23)s1,.,0.0,.,.,.,.,.
COc1ccccc1NC(=O)COC(=O)c1ccc([N+](=O)[O-])s1,2.5,72.3*,4.2,-3.7,-24.4,9.2,5.0
COCCOC(=O)c1[nH]c2c(c1C)C(=O)CC(c1ccc(F)cc1)C2 (stereo unspecified),45.9,2.0,0.1,-5.8,13.5,0.5,.
O=C(COC(=O)c1ccc([N+](=O)[O-])s1)NCCc1ccccc1,1.7,80.5*,-0.9,-0.6,.,13.2,13.9
Cc1[nH][nH]c(=O)c1C(c1ccc(-c2cccc(C(=O)O)c2)o1)c1c(C)[nH][nH]c1=O,5.7,44.3*,21.4,7.3,7.2,26.4,70.8*
O=C(COC(=O)c1ccc([N+](=O)[O-])s1)c1ccc[nH]1,1.2,.,-1.0,-3.2,.,11.1,.
CC(C)CCNC(=O)c1cc(-c2ccco2)nc2ccccc12,4.1,i,-0.8,-0.4,-17.4,23.9,.
CCCN1CCC(=NNc2ccc(S(=O)(=O)N3CCOCC3)cc2[N+](=O)[O-])CC1,-11.9,43.6*,2.4,1.0,-2.1,0.5,-0.3
CC1=NN(/C(=N/c2nnc(C)s2)Nc2ccc(C)cc2)[C@H](c2ccc(C)cc2)S1,.,5.1,.,.,.,.,.
CCN(CC)c1ccc(/C=C(/C#N)C(=O)NC(C)C)o1,-4.3,29.0*,0.2,-5.0,5.2,-2.6,28.3
CCCOc1ccc(C2=CC(=O)C[C@H](c3ccc(OC)cc3)C2)cc1,2.1,35.6*,-2.4,-7.8,.,.,-2.3
CN1C2CCC1/C(=C/c1cccn1C)C(=O)/C2=C\c1cccn1C,4.4,29.4*,-10.0,-20.9,-27.8,14.1,15.1
Cc1ccccc1C(=O)N/N=C/c1ccc(Sc2ccccn2)o1,22.7,.,-3.8,-7.3,5.7,-0.1,.
O=C1C=C(N2CCCCC2)c2ccccc2C1=O,14.9,90.4*,-4.1,1.0,16.0,12.2,146.6*
O=C(NN=Cc1cccc([N+](=O)[O-])c1)c1ccncc1,.,4.9,.,.,.,.,.
C(=NNc1nc(N2CCCCC2)nc(N2CCCCC2)n1)c1c[nH]c2ccccc12,.,38.4*,.,.,.,.,-58.9
CCOc1ccc(-c2c(C(=O)NN=Cc3cccnc3)nnn2-c2nonc2N)cc1,.,4.0,.,.,.,.,.
